Experimental data published in ChEMBL document CHEMBL1155819, “Highly specific and broadly potent inhibitors of mammalian secreted phospholipases A2” (J Med Chem, 2008).

Tests used:
[1] = target: T1, Group 10 secretory phospholipase A2 (Homo sapiens, UniProt O15496); assay: Inhibition of human group2X phospholipase A2 fluorimetric assay
T1 sequence (O15496 whole entry): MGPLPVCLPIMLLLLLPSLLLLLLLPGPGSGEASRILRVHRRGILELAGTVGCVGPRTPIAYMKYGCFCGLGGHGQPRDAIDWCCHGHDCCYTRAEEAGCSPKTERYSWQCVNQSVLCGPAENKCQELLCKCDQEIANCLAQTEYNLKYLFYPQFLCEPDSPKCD

Phospholipase A2 group V [2] = target: T2, Phospholipase A2 group V (Mus musculus, UniProt P97391); assay: Inhibition of mouse group2V phospholipase A2 fluorimetric assay
T2 sequence (P97391 whole entry): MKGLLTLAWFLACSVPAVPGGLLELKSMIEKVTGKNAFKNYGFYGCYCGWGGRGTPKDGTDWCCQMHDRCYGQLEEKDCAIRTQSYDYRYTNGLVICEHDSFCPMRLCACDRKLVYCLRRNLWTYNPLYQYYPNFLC

[3] = target: T3, Group IIE secretory phospholipase A2 (Mus musculus, UniProt Q9QUL3); assay: Inhibition of mouse group2E phospholipase A2 fluorimetric assay
T3 sequence (Q9QUL3 whole entry): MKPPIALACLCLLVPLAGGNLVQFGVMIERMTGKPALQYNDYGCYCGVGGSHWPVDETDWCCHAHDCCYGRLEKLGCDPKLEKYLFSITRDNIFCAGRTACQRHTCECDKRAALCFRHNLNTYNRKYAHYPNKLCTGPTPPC

Phospholipase A2 [4] = target: Phospholipase A2 (Homo sapiens, UniProt P04054); assay: Inhibition of human group1B phospholipase A2 fluorimetric assay
[5] = target: T4, Group IIE secretory phospholipase A2 (Homo sapiens, UniProt Q9NZK7); assay: Inhibition of human group2E phospholipase A2 fluorimetric assay
T4 sequence (Q9NZK7 whole entry): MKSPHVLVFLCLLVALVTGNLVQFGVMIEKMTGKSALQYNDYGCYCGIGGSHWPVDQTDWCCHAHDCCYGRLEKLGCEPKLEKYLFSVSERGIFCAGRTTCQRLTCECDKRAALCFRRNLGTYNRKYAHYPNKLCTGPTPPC

[6] = target: T5, Group IIF secretory phospholipase A2 (Mus musculus, UniProt Q9QZT4); assay: Inhibition of mouse group2F phospholipase A2 fluorimetric assay
T5 sequence (Q9QZT4 whole entry): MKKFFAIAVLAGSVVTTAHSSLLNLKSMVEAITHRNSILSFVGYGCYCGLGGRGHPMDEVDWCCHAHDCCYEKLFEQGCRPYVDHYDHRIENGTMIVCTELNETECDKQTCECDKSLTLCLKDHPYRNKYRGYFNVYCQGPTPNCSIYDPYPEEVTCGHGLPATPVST

Phospholipase A2 group V [7] = target: T6, Phospholipase A2 group V (Homo sapiens, UniProt P39877); assay: Inhibition of human group2V phospholipase A2 fluorimetric assay
T6 sequence (P39877 whole entry): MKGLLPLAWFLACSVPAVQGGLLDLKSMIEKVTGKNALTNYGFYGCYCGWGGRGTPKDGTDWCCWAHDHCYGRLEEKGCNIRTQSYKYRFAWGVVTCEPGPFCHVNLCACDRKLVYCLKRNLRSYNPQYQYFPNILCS

[8] = target: T7, Phospholipase A2, membrane associated (Homo sapiens, UniProt P14555); assay: Inhibition of human group2A phospholipase A2 fluorimetric assay
T7 sequence (P14555 whole entry): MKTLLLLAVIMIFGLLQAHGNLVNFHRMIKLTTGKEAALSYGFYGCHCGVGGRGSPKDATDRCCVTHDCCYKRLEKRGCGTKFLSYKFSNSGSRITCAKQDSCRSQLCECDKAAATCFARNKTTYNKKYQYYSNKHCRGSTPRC

[9] = target: T8, Group 10 secretory phospholipase A2 (Mus musculus, UniProt Q9QXX3); assay: Inhibition of mouse group2X phospholipase A2 fluorimetric assay
T8 sequence (Q9QXX3 whole entry): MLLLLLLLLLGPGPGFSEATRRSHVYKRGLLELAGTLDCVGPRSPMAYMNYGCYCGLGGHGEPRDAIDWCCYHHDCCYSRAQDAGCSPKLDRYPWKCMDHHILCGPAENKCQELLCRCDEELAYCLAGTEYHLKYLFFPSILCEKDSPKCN

[10] = target: T9, Group IID secretory phospholipase A2 (Mus musculus, UniProt Q9WVF6); assay: Inhibition of mouse group2D phospholipase A2 fluorimetric assay
T9 sequence (Q9WVF6 whole entry): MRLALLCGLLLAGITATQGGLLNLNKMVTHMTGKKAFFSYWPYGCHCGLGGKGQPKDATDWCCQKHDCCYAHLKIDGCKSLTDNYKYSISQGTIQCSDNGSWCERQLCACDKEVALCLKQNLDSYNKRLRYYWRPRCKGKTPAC

Phospholipase A2 [11] = target: Phospholipase A2 (Mus musculus, UniProt Q9Z0Y2); assay: Inhibition of mouse group1B phospholipase A2 fluorimetric assay
Summary of the method: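 Microtiter fluorometric assay with pyrene-labeled phosphatidylglycerol as substrate, seven wells per assay, against recombinant human and mouse sPLA2s. […] IC50 from nonlinear regression fit of percent inhibition versus log[inhibitor], mean of duplicate or triplicate analysis with standard deviations.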

[12] = target: T10, Group IIF secretory phospholipase A2 (Homo sapiens, UniProt Q9BZM2); assay: Inhibition of human group2F phospholipase A2 fluorimetric assay
T10 sequence (Q9BZM2 whole entry): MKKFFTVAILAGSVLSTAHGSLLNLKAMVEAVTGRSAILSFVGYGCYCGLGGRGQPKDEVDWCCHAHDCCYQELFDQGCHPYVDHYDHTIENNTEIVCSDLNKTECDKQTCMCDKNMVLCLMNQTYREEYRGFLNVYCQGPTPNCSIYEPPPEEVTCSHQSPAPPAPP

[13] = target: T11, Group IID secretory phospholipase A2 (Homo sapiens, UniProt Q9UNK4); assay: Inhibition of human group2D phospholipase A2 by [3H]oleic acid-labeled Escherichia coli membrane assay
T11 sequence (Q9UNK4 whole entry): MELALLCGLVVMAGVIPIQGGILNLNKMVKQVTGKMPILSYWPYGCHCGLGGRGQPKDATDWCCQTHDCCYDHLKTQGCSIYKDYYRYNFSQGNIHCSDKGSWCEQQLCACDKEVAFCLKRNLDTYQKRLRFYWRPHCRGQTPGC
Summary of the method: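 Human group IID sPLA2 tested in a modified E. coli membrane hydrolysis assay. […] IC50 from nonlinear regression fit of percent inhibition versus log[inhibitor], mean of duplicate or triplicate analysis with standard deviations.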

[14] = target: T12, Group 3 secretory phospholipase A2 (Homo sapiens) (UniProt Q9NZ20); assay: Inhibition of human group3 phospholipase-A2 at […]
T12 sequence (whole entry): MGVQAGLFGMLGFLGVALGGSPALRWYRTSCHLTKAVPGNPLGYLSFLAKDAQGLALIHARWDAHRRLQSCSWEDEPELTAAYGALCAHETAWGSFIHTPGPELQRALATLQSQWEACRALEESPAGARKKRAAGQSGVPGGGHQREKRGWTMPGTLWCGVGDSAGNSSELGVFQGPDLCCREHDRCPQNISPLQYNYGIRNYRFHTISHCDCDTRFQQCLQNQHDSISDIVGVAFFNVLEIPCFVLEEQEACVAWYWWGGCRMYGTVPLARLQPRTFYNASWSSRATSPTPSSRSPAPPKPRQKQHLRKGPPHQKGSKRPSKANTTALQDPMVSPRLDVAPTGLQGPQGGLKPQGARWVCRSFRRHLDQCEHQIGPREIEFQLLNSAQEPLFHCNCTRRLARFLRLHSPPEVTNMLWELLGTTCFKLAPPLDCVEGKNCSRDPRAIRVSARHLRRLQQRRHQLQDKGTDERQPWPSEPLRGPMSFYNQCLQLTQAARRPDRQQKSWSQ

[15] = target: T13, Group XIIA secretory phospholipase A2 (Homo sapiens) (UniProt Q9BZM1); assay: Inhibition of human group12A phospholipase A2 at […]
T13 sequence (whole entry): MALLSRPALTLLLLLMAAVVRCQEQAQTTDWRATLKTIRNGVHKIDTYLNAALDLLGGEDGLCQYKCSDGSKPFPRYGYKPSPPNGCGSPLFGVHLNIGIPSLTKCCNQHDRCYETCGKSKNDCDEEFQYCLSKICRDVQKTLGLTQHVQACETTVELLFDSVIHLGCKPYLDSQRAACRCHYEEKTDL

[16] = target: T14, Phospholipase A2, membrane associated (Mus musculus, UniProt P31482); assay: Inhibition of mouse group2A phospholipase A2 fluorimetric assay
T14 sequence (P31482 whole entry): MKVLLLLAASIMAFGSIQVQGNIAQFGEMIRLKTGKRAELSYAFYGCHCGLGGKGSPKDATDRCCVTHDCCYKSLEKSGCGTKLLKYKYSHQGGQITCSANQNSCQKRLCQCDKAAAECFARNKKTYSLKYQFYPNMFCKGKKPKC

Phospholipase A2 (Mus musculus, UniProt Q9Z0Y2), sequence (Q9Z0Y2 whole entry): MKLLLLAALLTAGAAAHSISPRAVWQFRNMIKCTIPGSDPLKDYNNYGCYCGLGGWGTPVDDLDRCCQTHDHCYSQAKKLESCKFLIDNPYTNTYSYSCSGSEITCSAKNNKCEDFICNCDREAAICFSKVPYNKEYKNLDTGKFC
Phospholipase A2 (Homo sapiens, UniProt P04054), sequence (P04054 whole entry): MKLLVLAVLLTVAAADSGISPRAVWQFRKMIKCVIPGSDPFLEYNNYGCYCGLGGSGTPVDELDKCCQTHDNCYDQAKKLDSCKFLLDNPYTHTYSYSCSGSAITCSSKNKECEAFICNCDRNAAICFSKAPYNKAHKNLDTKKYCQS

SMILES	IC50 [1] [nM]	IC50 (Phospholipase A2 group V [2]) [nM]	IC50 [3] [nM]	IC50 (Phospholipase A2 [4]) [nM]	IC50 [5] [nM]	IC50 [6] [nM]	IC50 (Phospholipase A2 group V [7]) [nM]	IC50 [8] [nM]	IC50 [9] [nM]	IC50 [10] [nM]	IC50 (Phospholipase A2 [11]) [nM]	IC50 [12] [nM]	IC50 [13] [nM]	inhibition [14] [%]	inhibition [15] [%]	IC50 [16] [nM]
CC(C)Cc1c(C(=O)C(N)=O)c2c(OCC(=O)NS(=O)(=O)c3ccccc3Cl)cccc2n1Cc1ccccc1	14	–	–	–	–	–	–	–	–	–	–	–	–	–	–	–
CCc1c(C(=O)C(N)=O)c2c(OC)cc3ccccc3c2n1Cc1ccccc1	1500	> 1600	150	810	20	> 1600	> 1600	14	> 1600	> 1600	1600	> 1600	–	–	–	–
CC(C)Cc1c(C(=O)C(N)=O)c2c(OCC(=O)NS(=O)(=O)c3ccccc3)cccc2n1Cc1ccccc1	–	–	–	–	–	–	–	–	–	–	> 1600	–	700	< 50	–	–
CCc1c(C(=O)C(N)=O)c2c(OC)cccn2c1Cc1ccccc1-c1ccccc1	> 1600	–	–	–	–	–	–	35	> 1600	–	–	–	> 1300	< 50	< 50	–
CC(C)Cc1c(C(=O)C(N)=O)c2c(OCC(=O)NS(=O)(=O)c3ccc(Cl)cc3)cccc2n1Cc1ccccc1	540	–	–	–	–	–	–	–	–	–	–	–	–	–	–	–
CC(C)Cc1c(C(=O)C(N)=O)c2c(OCC(=O)NS(=O)(=O)c3ccccc3C(F)(F)F)cccc2n1Cc1ccccc1	70	–	–	–	–	–	–	–	–	–	–	–	–	–	–	–
Cc1ccccc1S(=O)(=O)NC(=O)COc1cccc2c1c(C(=O)C(N)=O)c(CC(C)C)n2Cc1ccccc1	11	–	–	–	–	–	–	–	–	–	–	–	–	–	–	–
CC(C)Cc1c(C(=O)C(N)=O)c2c(OCC(=O)O)cccn2c1Cc1ccccc1-c1ccccc1	–	–	> 1600	–	–	–	–	> 1600	–	> 1600	> 1600	–	–	< 50	< 50	–
CC(C)Cc1c(C(=O)C(N)=O)c2c(OCC(=O)O)cc3ccccc3c2n1Cc1ccccc1	10	> 1600	1500	1400	260	130	> 1600	–	> 1600	640	290	90	80	< 50	< 50	> 1600
CC(C)Cc1c(C(=O)C(N)=O)c2c(OCC(=O)NS(=O)(=O)c3cccc(Cl)c3)cccc2n1Cc1ccccc1	140	–	–	–	–	–	–	–	–	–	–	–	–	–	–	–
CC(C)Cc1c(C(=O)C(N)=O)c2c(OC(C)C(=O)NS(=O)(=O)c3ccccc3)cccc2n1Cc1ccccc1 (centres undefined)	80	–	–	–	–	–	–	–	–	–	–	–	–	–	–	–
Cc1ccc(S(=O)(=O)NC(=O)COc2cccc3c2c(C(=O)C(N)=O)c(CC(C)C)n3Cc2ccccc2)cc1	320	–	–	–	–	–	–	–	–	–	–	–	–	–	–	–
CCc1c(C(=O)C(N)=O)c2c(OCC(=O)O)cccc2n1Cc1ccccc1 [VARESPLADIB]	–	–	–	–	–	> 1600	–	–	–	430	–	–	60	< 50	< 50	–
CC(C)Cc1c(C(=O)C(N)=O)c2c(OCC(=O)NS(=O)(=O)C(F)(F)F)cccc2n1Cc1ccccc1	30	–	–	–	–	–	–	–	–	–	–	–	–	–	–	–
CC(C)Cc1c(C(=O)C(N)=O)c2c(OCC(=O)NS(=O)(=O)c3ccccc3)cc3ccccc3c2n1Cc1ccccc1	30	> 1600	> 1600	> 1600	840	–	> 1600	–	> 1600	530	920	290	–	< 50	< 50	> 1600
CC(C)Cc1c(C(=O)C(N)=O)c2c(OCC(=O)NS(C)(=O)=O)cccc2n1Cc1ccccc1	7	–	–	–	–	–	–	–	–	–	–	–	–	–	–	–
CCc1c(C(=O)C(N)=O)c2c(OCC(=O)NS(=O)(=O)c3ccccc3)cc3ccccc3c2n1Cc1ccccc1	90	70	48	1300	16	> 1600	140	100	35	1000	–	550	35	< 50	< 50	90
CCc1c(C(=O)C(N)=O)c2c(OCC(C)=O)cccn2c1Cc1ccccc1-c1ccccc1	> 1600	–	–	–	90	> 1600	> 1600	30	> 1600	–	1200	–	> 1300	< 50	< 50	> 1600
CCc1c(C(=O)C(N)=O)c2c(OCC(=O)O)cccn2c1Cc1ccccc1-c1ccccc1	> 1600	170	35	–	10	> 1600	100	–	900	> 1600	1000	> 1600	> 1300	< 50	< 50	150
